Experimental data: ChEMBL document CHEMBL3400011, “Canthinone alkaloids are novel protein tyrosine phosphatase 1B inhibitors” (Bioorg Med Chem Lett, 2015)

Assays:
[1] = target: Tyrosine-protein phosphatase non-receptor type 6 (Homo sapiens) (UniProt P29350); test: Inhibition of SHP1 (unknown origin) assessed as inhibition rate at 75 uM
[2] = target: T1, Tyrosine-protein phosphatase non-receptor type 1 (Homo sapiens, UniProt P18031); test: Competitive inhibition of PTP1B (unknown origin) assessed as hydrolysis of para-nitrophenylphosphate by Lineweaver-Burk plot
T1 sequence (P18031 whole entry): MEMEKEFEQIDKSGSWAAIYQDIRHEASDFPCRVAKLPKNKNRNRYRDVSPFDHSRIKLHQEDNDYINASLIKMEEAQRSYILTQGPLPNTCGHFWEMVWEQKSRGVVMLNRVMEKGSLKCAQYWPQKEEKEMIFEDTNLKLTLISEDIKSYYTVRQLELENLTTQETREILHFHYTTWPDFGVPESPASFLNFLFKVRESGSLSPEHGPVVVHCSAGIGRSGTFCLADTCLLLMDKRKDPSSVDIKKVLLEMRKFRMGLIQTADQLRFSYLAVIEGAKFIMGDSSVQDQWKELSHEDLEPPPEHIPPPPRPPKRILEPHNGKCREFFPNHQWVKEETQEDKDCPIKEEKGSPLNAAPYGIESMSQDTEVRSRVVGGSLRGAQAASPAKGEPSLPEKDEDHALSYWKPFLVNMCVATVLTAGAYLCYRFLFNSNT
Outline: (§1)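 Kinetic study of PTP1B varying both compound and p-nitrophenylphosphate substrate concentrations. Mode was read from Lineweaver–Burk plots. Slopes from those plots were replotted against compound concentration (secondary plot), and Ki was calculated from that plot.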

[3] = target: T1, Tyrosine-protein phosphatase non-receptor type 1; test: Inhibition of PTP1B (unknown origin)
Outline: (§2)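 PTP1B enzymatic assay with RK-682 as the positive control. For the single-point screen, compounds were tested at a final 100 µM. For dose–response, inhibition was measured over a range of compound concentrations, and IC50 was obtained by regression analysis.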

[4] = target: T2, Tyrosine-protein phosphatase non-receptor type 2 (Homo sapiens) (UniProt P17706); test: Inhibition of TCPTP (unknown origin) assessed as inhibition rate at 75 uM
T2 sequence (whole entry): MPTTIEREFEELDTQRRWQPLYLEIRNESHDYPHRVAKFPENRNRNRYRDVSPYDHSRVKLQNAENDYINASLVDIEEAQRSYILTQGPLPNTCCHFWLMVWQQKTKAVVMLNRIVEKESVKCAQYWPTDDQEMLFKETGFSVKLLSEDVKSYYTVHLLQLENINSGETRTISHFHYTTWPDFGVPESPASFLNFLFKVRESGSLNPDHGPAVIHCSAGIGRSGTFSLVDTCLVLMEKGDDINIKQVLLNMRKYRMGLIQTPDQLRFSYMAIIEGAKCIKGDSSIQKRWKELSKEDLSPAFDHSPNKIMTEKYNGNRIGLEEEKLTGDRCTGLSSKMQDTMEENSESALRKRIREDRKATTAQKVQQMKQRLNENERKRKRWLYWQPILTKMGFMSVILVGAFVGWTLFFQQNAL

Homo sapiens [5] = organism: Homo sapiens; test: Ratio of inhibition rate for PTP1B (unknown origin) at 75 uM to inhibition rate for TCPTP (unknown origin) at 75 uM
HepG2 = test: Induction of Akt phosphorylation in insulin-stimulated human HepG2 cells assessed as pAkt/Akt ratio at 50 uM after 5 mins by western blotting analysis relative to control; format: functional
Outline: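 HepG2 cells were treated with compound at 50 µM, then stimulated with insulin. pAkt was assessed by western blotting at 0 and 5 min after insulin. DMSO served as the negative control and sodium orthovanadate (200 µM) as the positive control. Values are expressed relative to control.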

Homo sapiens [6] = organism: Homo sapiens; test: Ratio of inhibition rate for PTP1B (unknown origin) at 75 uM to inhibition rate for SHP1 (unknown origin) at 75 uM
[7] = target: T3, Tyrosine-protein phosphatase non-receptor type 11 (Homo sapiens) (UniProt Q06124); test: Inhibition of SHP2 (unknown origin) assessed as inhibition rate at 75 uM
T3 sequence (whole entry): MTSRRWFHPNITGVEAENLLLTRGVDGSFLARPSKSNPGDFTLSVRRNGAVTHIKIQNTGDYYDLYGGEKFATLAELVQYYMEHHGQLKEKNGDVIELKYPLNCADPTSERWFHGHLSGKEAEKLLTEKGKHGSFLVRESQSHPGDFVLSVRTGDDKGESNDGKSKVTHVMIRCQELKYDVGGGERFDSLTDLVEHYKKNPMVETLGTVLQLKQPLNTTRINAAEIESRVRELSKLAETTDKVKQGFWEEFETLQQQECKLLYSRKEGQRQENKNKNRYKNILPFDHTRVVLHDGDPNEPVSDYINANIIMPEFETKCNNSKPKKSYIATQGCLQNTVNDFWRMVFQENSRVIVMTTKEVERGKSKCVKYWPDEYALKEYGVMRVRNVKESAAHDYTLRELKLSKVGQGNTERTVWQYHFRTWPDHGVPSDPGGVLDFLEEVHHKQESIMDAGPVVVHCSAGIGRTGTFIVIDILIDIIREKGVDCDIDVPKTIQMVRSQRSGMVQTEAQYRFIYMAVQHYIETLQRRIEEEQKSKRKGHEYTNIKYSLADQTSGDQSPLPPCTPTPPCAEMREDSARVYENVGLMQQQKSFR

[8] = target: T4, Tyrosine-protein phosphatase non-receptor type 1 (Homo sapiens) (UniProt P18031); test: Inhibition of PTP1B (unknown origin) assessed as inhibition rate at 75 uM
T4 sequence (whole entry): T1 sequence (P18031 whole entry)

Homo sapiens [9] = organism: Homo sapiens; test: Ratio of inhibition rate for PTP1B (unknown origin) at 75 uM to inhibition rate for SHP2 (unknown origin) at 75 uM
Homo sapiens [10] = organism: Homo sapiens; test: Ratio of inhibition rate for PTP1B (unknown origin) at 75 uM to inhibition rate for VHR (unknown origin) at 75 uM
[11] = target: Dual specificity protein phosphatase 3 (Homo sapiens) (UniProt P51452); test: Inhibition of VHR (unknown origin) assessed as inhibition rate at 75 uM
Chain of Dual specificity protein phosphatase 3 (Homo sapiens) (P51452 whole entry, looked up): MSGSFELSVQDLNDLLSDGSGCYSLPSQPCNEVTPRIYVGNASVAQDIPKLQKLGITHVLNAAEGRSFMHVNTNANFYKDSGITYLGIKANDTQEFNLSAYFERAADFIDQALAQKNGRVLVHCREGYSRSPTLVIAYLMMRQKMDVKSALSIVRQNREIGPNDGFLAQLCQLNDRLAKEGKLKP

Homo sapiens [12] = organism: Homo sapiens; test: Ratio of inhibition rate for PTP1B (unknown origin) at 75 uM to inhibition rate for SHP1 (unknown origin) at 100 uM
[13] = target: Tyrosine-protein phosphatase non-receptor type 6 (Homo sapiens) (UniProt P29350); test: Inhibition of SHP1 (unknown origin) assessed as inhibition rate at 100 uM
Homo sapiens [14] = organism: Homo sapiens; test: Ratio of inhibition rate for PTP1B (unknown origin) at 75 uM to inhibition rate for SHP2 (unknown origin) at 100 uM
[15] = target: T3, Tyrosine-protein phosphatase non-receptor type 11 (Homo sapiens); test: Inhibition of SHP2 (unknown origin) assessed as inhibition rate at 100 uM
[16] = target: T4, Tyrosine-protein phosphatase non-receptor type 1 (Homo sapiens); test: Inhibition of PTP1B (unknown origin) assessed as inhibition rate at 100 uM; outline: as §2
[17] = target: T1, Tyrosine-protein phosphatase non-receptor type 1; test: Non-competitive inhibition of PTP1B (unknown origin) assessed as hydrolysis of para-nitrophenylphosphate by Lineweaver-Burk plot; outline: as §1
[18] = target: T2, Tyrosine-protein phosphatase non-receptor type 2 (Homo sapiens); test: Inhibition of TCPTP (unknown origin) assessed as inhibition rate at 100 uM
Homo sapiens [19] = organism: Homo sapiens; test: Ratio of inhibition rate for PTP1B (unknown origin) at 75 uM to inhibition rate for VHR (unknown origin) at 100 uM
[20] = target: Dual specificity protein phosphatase 3 (Homo sapiens) (UniProt P51452); test: Inhibition of VHR (unknown origin) assessed as inhibition rate at 100 uM
Homo sapiens [21] = organism: Homo sapiens; test: Ratio of inhibition rate for PTP1B (unknown origin) at 75 uM to inhibition rate for TCPTP (unknown origin) at 100 uM
[22] = target: T4, Tyrosine-protein phosphatase non-receptor type 1 (Homo sapiens); settings: 90 uM
[23] = target: T2, Tyrosine-protein phosphatase non-receptor type 2 (Homo sapiens); test: Inhibition of TCPTP (unknown origin) assessed as inhibition rate at 90 uM
[24] = target: T3, Tyrosine-protein phosphatase non-receptor type 11 (Homo sapiens); test: Inhibition of SHP2 (unknown origin) assessed as inhibition rate at 90 uM
[25] = target: Tyrosine-protein phosphatase non-receptor type 6 (Homo sapiens) (UniProt P29350); test: Inhibition of SHP1 (unknown origin) assessed as inhibition rate at 90 uM
[26] = target: Dual specificity protein phosphatase 3 (Homo sapiens) (UniProt P51452); test: Inhibition of VHR (unknown origin) assessed as inhibition rate at 90 uM

Chain of Tyrosine-protein phosphatase non-receptor type 6 (Homo sapiens) (P29350 whole entry): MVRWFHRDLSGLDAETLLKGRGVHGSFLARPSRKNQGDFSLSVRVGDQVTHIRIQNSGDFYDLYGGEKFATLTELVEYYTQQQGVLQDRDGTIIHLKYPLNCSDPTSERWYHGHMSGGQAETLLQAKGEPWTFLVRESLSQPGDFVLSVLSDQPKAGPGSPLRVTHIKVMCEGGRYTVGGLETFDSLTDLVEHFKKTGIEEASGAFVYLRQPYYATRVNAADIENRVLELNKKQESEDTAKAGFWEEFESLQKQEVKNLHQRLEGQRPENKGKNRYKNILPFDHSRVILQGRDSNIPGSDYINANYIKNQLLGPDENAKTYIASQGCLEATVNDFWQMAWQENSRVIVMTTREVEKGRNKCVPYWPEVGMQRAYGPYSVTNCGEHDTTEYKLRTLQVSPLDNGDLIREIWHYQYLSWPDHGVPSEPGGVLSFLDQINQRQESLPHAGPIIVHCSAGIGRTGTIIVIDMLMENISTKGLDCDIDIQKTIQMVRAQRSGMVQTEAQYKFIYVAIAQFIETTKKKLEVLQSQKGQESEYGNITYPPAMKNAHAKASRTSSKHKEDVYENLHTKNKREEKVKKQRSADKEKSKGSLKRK

| IC50 [3] | Ratio (Homo sapiens [12]) | inhibition [13] | Ratio (Homo sapiens [14]) | inhibition [15] | inhibition [16] | Ki [17] | inhibition [18] | Ratio (Homo sapiens [19]) | inhibition [20] | Ratio (Homo sapiens [21]) | Structure (SMILES) | pAkt/Akt ratio (HepG2) | further results |
| --- | --- | --- | --- | --- | --- | --- | --- | --- | --- | --- | --- | --- | --- |
| 19.8 µM |  |  |  |  |  |  |  |  |  |  | Cn1ccc2c3n(c(=O)c(=O)cc1-3)c1ccccc21 | 2.4 | inhibition [1]: 13.2%; Ki [2]: 7.07 µM; inhibition [4]: 29%; Ratio (Homo sapiens [5]): 3.2; Ratio (Homo sapiens [6]): 6.9; inhibition [7]: 16.3%; inhibition [8]: 91.4%; Ratio (Homo sapiens [9]): 5.6; Ratio (Homo sapiens [10]): 4.4; inhibition [11]: 20.6% |
| 19.2 µM | 3.3 | 28.7% | 2.1 | 44.4% | 93.8% | 12.9 µM | 15% | 1.5 | 61.4% | 6.3 | COc1ccc2c3ccn(C)c4cc(=O)c(=O)n(c3-4)c2c1 | 1.8 |  |
| 27.8 µM | 4.4 | 20.6% | 3.6 | 25% | 91% | 20 µM | 40% | 4.6 | 19.7% | 2.3 | CCc1c2n(C)ccc3c-2n(c(=O)c1=O)c1ccccc31 | 1.2 |  |
| 28.9 µM |  |  |  |  |  | 18.4 µM |  |  |  |  | CC(=O)Oc1cc2nccc3c4ccccc4n(c1=O)c23 | 2.1 | inhibition [22]: 90.3%; inhibition [23]: 22.1%; inhibition [24]: 23%; inhibition [25]: 30.2%; inhibition [26]: 46% |
